Experimental data reported in ChEMBL document CHEMBL4406825, “Design, synthesis and preliminary bioactivity evaluations of 8-hydroxyquinoline derivatives as matrix metalloproteinase (MMP) inhibitors” (Eur J Med Chem, 2019).
Activity calls are given as the source filed them. No cut-off for these calls is given here.

Tests used:
[1] = target: T1, 72 kDa type IV collagenase (Homo sapiens, UniProt P08253); experiment: Inhibition of recombinant human MMP2 at 10 uM using thiopeptide as substrate preincubated for 30 mins followed by substrate addition and measured every min for 20 mins by colorimetric assay relative to control
Outline: (§1)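 Colorimetric kit assay: human recombinant enzyme plus inhibitor in assay buffer for 30 min at 37 °C, then chromogenic MMP substrate added; A412 recorded each minute over 20 min. Enzyme-free blanks and inhibitor-free controls included.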
Target sequence in this assay (P08253 110-660 limits assumed): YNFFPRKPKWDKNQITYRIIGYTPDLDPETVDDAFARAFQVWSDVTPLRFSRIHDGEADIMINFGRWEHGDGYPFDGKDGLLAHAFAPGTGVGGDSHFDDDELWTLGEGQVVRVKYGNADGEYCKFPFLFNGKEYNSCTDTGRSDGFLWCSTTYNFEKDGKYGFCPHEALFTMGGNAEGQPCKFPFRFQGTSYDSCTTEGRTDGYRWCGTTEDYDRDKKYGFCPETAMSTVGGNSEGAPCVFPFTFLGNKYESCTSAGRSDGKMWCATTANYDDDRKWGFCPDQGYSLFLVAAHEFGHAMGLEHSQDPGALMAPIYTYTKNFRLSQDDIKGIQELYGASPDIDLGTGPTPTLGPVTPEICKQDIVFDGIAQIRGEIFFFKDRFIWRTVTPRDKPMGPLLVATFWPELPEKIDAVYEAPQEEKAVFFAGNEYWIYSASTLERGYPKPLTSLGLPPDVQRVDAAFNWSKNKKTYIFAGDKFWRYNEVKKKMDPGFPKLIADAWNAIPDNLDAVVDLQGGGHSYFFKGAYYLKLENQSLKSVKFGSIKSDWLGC

[2] = target: T2, Matrix metalloproteinase-9 (Homo sapiens, UniProt P14780); experiment: Inhibition of recombinant human MMP9 at 25 uM using thiopeptide as substrate preincubated for 30 mins followed by substrate addition and measured every min for 20 mins by colorimetric assay relative to control
T2 sequence (P14780 whole entry): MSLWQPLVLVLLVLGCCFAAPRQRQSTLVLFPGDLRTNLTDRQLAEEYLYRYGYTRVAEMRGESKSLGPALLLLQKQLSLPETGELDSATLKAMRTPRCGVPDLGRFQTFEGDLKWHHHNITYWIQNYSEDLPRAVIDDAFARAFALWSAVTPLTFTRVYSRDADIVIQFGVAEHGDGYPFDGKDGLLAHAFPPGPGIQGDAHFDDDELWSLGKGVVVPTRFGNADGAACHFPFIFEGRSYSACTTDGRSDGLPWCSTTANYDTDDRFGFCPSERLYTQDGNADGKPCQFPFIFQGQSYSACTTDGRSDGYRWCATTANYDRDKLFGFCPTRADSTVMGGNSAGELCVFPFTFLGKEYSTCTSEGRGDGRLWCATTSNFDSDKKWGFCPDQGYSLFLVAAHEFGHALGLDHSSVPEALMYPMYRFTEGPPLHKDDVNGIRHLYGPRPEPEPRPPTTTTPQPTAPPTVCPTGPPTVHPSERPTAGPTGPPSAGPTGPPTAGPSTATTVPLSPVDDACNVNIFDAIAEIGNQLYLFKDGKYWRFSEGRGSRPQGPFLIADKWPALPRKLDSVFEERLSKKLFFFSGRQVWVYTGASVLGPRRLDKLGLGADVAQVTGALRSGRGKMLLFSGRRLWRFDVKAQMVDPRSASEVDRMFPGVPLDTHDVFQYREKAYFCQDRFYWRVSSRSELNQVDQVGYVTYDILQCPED

[3] = target: T1, 72 kDa type IV collagenase; experiment: Inhibition of recombinant human MMP2 using thiopeptide as substrate preincubated for 30 mins followed by substrate addition and measured every mins for 20 min by colorimetric assay
Target sequence in this assay (P08253 whole entry): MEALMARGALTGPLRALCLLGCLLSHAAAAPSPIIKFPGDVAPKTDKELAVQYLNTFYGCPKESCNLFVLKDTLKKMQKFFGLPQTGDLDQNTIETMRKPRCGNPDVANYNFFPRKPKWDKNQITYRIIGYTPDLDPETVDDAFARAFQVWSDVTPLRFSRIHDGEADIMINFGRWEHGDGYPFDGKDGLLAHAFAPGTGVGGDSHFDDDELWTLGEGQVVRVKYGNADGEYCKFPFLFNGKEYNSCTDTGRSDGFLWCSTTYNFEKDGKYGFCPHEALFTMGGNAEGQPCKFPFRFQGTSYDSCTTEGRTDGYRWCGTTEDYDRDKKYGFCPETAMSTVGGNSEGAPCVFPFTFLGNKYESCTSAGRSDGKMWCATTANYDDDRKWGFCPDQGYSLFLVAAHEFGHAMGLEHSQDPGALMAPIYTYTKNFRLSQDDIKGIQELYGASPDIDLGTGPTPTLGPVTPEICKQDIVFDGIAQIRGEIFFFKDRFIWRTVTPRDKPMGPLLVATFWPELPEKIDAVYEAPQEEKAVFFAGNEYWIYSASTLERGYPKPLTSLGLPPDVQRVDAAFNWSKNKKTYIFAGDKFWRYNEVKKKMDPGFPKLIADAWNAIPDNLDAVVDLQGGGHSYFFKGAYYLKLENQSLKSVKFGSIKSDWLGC

[4] = target: T2, Matrix metalloproteinase-9; experiment: Inhibition of recombinant human MMP9 using thiopeptide as substrate preincubated for 30 mins followed by substrate addition and measured every min for 20 mins by colorimetric assay
[5] = target: T2, Matrix metalloproteinase-9; experiment: Inhibition of recombinant human MMP9 at 10 uM using thiopeptide as substrate preincubated for 30 mins followed by substrate addition and measured every min for 20 mins by colorimetric assay relative to control; outline: as §1
[6] = target: MMP-2/MMP-9 (Homo sapiens) (UniProt P08253+P14780); experiment: Selectivity ratio of IC50 for inhibition of recombinant human MMP9 to IC50 for inhibition of recombinant human MMP2
[7] = target: T2, Matrix metalloproteinase-9; experiment: Inhibition of recombinant human MMP9 at 50 uM using thiopeptide as substrate preincubated for 30 mins followed by substrate addition and measured every min for 20 mins by colorimetric assay relative to control
[8] = system: A549; experiment: Inhibition of cell migration in human A549 cells incubated for 24 hrs by crystal violet staining based transwell migration assay; type: functional
Outline: (§2)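 A549 cells pretreated 24 h with compound (1, 5, 10 µM), harvested into serum-free RPMI1640; 30,000 cells placed in upper transwell chamber, lower chamber RPMI1640 + 10% FBS as chemoattractant. Migration 24 h at 37°C, 5% CO2; cells fixed MeOH/acetic acid (3:1), upper side wiped, underside stained 0.1% crystal violet and counted. Three repeats, mean ± SEM.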

[9] = system: A549; experiment: Induction of apoptosis in human A549 cells assessed as viable cells at 1 uM incubated for 48 hrs by annexin V FITC and propidium iodide based flow cytometry (reference value: 94.7 %); type: functional; settings: A549, 48 h, read-out: Activity
Outline: (§3)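 A549 cells (1×10^5 cells/mL) treated 48 h at 0, 1, 5 or 10 µM; harvested, washed in cold PBS, resuspended in binding buffer with annexin V-FITC and PI, 15 min at room temperature in the dark, then analysed by flow cytometry.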

[10] = system: A549; experiment: Induction of apoptosis in human A549 cells assessed as early apoptotic cells at 10 uM incubated for 48 hrs by annexin V FITC and propidium iodide based flow cytometry (reference value: 2.15 %); type: functional; outline: as §3
[11] = system: K562; experiment: Antiproliferative activity against human K562 cells assessed as reduction in cell viability incubated for 48 hrs by MTT assay; type: functional, cell-based; settings: K562, 48 h
Outline: (§4)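 Cells grown in RPMI1640 with 10% FBS at 37°C, 5% CO2; seeded at 4000-5000 cells/well for 8 h, then exposed to a range of compound concentrations for 48 h. MTT added for 4 h, formazan dissolved in DMSO, absorbance at 570 nm; IC50 calculated from inhibition ratios.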

[12] = system: HUVEC; experiment: Cytotoxicity against HUVEC assessed as reduction in cell viability incubated for 48 hrs by MTT assay; type: cell-based; settings: Homo sapiens; outline: as §4
[13] = target: T2, Matrix metalloproteinase-9; experiment: Inhibition of MMP9 in human A549 cells assessed as decrease in gelatin digestion incubated for 24 hrs by coomassie brilliant blue staining-based zymographic assay; type: cell-based
Outline: (§5)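 A549 cells treated 24 h at 1, 5, 10 µM; culture supernatants electrophoresed on gelatin-containing SDS-PAGE, gels washed three times in 0.25% triton, then incubated 48 h at 37°C in 50 mM Tris-HCl pH 7.5 with 0.15 M NaCl, 5 mM CaCl2, 0.05% NaN3 to reveal gelatinolytic activity.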

[14] = system: A549; experiment: Induction of apoptosis in human A549 cells assessed as late apoptotic cells at 5 uM incubated for 48 hrs by annexin V FITC and propidium iodide based flow cytometry (reference value: 3.11 %); type: functional; outline: as §3
[15] = target: T1, 72 kDa type IV collagenase; experiment: Inhibition of MMP2 in human A549 cells assessed as decrease in gelatin digestion incubated for 24 hrs by coomassie brilliant blue staining-based zymographic assay; type: cell-based; outline: as §5
Target sequence in this assay (P08253 110-660 limits assumed): as the sequence (P08253 110-660 limits assumed) above

[16] = system: A549; experiment: Induction of apoptosis in human A549 cells assessed as necrotic cells at 10 uM incubated for 48 hrs by annexin V FITC and propidium iodide based flow cytometry (reference value: 0.02 %); type: functional; outline: as §3
[17] = system: A549; experiment: Induction of apoptosis in human A549 cells assessed as viable cells at 5 uM incubated for 48 hrs by annexin V FITC and propidium iodide based flow cytometry (reference value: 94.7 %); type: functional; settings: A549, 48 h, read-out: Activity; outline: as §3
[18] = system: KG-1; experiment: Antiproliferative activity against human KG1 cells assessed as reduction in cell viability incubated for 48 hrs by MTT assay; type: functional, cell-based; settings: KG-1, 48 h; outline: as §4
[19] = system: PC-3; experiment: Antiproliferative activity against human PC3 cells assessed as reduction in cell viability incubated for 48 hrs by MTT assay; type: functional, cell-based; settings: PC-3, 48 h; outline: as §4
[20] = system: A549; experiment: Antiproliferative activity against human A549 cells assessed as reduction in cell viability incubated for 48 hrs by MTT assay; type: functional, cell-based; settings: A549, 48 h; outline: as §4
[21] = system: MCF7; experiment: Antiproliferative activity against human MCF7 cells assessed as reduction in cell viability incubated for 48 hrs by MTT assay; type: functional, cell-based; settings: MCF7, 48 h; outline: as §4
[22] = system: A549; experiment: Induction of apoptosis in human A549 cells assessed as necrotic cells at 5 uM incubated for 48 hrs by annexin V FITC and propidium iodide based flow cytometry (reference value: 0.02 %); type: functional; outline: as §3
[23] = system: A549; experiment: Induction of apoptosis in human A549 cells assessed as viable cells at 10 uM incubated for 48 hrs by annexin V FITC and propidium iodide based flow cytometry (reference value: 94.7 %); type: functional; settings: A549, 48 h, read-out: Activity; outline: as §3
[24] = system: A549; experiment: Inhibition of cell invasion in human A549 cells incubated for 24 hrs by crystal violet staining based matrigel migration assay; type: functional
Outline: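 As the migration setup but membrane precoated with matrigel (1:10 diluted) for 2 h at 37°C: A549 pretreated 24 h at 1, 5, 10 µM, 30,000 cells in serum-free medium above, 10% FBS below, 24 h, then fixing, 0.1% crystal violet staining and counting. Three repeats, mean ± SEM.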

[25] = system: A549; experiment: Induction of apoptosis in human A549 cells assessed as late apoptotic cells at 10 uM incubated for 48 hrs by annexin V FITC and propidium iodide based flow cytometry (reference value: 3.11 %); type: functional; outline: as §3
[26] = system: A549; experiment: Induction of apoptosis in human A549 cells assessed as late apoptotic cells at 1 uM incubated for 48 hrs by annexin V FITC and propidium iodide based flow cytometry (reference value: 3.11 %); type: functional; outline: as §3
[27] = system: A549; experiment: Induction of apoptosis in human A549 cells assessed as necrotic cells at 1 uM incubated for 48 hrs by annexin V FITC and propidium iodide based flow cytometry (reference value: 0.02 %); type: functional; outline: as §3
[28] = system: HUVEC; experiment: Antiangiogenic activity in HUVEC assessed as inhibition of tuber formation at 10 uM incubated for 24 hrs by matrigel-based inverted microscopy; type: functional, cell-based; settings: Homo sapiens
Outline: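 HUVEC treated with compound for 24 h in serum-free RPMI1640, harvested and layered onto undiluted matrigel polymerized 2 h at 37°C; after 6 h cell organization examined by inverted microscope, with mesh number counted as the angiogenesis read-out. Tested at 10 µM.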

[29] = system: A549; experiment: Induction of apoptosis in human A549 cells assessed as early apoptotic cells at 5 uM incubated for 48 hrs by annexin V FITC and propidium iodide based flow cytometry (reference value: 2.15 %); type: functional; outline: as §3
[30] = system: A549; experiment: Down regulation of MMP9 expression in human A549 cells incubated for 24 hrs by Western blot analysis; type: functional, cell-based
Outline: (§6)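 A549 cells treated 24 h at 1, 5 and 10 µM; lysates run on SDS-PAGE, transferred to PVDF, blocked in 10% dry milk/TBST, probed with rabbit anti-MMP-2, anti-MMP-9 or anti-GAPDH, then secondary antibodies and imaged.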

[31] = system: HL-60; experiment: Antiproliferative activity against human HL60 cells assessed as reduction in cell viability incubated for 48 hrs by MTT assay; type: functional, cell-based; settings: HL-60, 48 h; outline: as §4
[32] = system: A549; experiment: Down regulation of MMP2 expression in human A549 cells incubated for 24 hrs by Western blot analysis; type: functional, cell-based; outline: as §6
[33] = system: A549; experiment: Induction of apoptosis in human A549 cells assessed as early apoptotic cells at 1 uM incubated for 48 hrs by annexin V FITC and propidium iodide based flow cytometry (reference value: 2.15 %); type: functional; outline: as §3
[34] = system: A549; experiment: Inhibition of cell migration in human A549 cells at 1 to 10 uM incubated for 24 hrs by crystal violet staining based transwell migration assay; type: functional; outline: as §2

Structure (SMILES)	inhibition [1]	IC50 [3]	IC50 [4]	inhibition [5]	IC50 [11]	IC50 [19]	IC50 [20]	IC50 [21]	viability at 1 µM [9]	Activity [10]	IC50 [12]	Activity [14]	Activity [16]	viability at 5 µM [17]	IC50 [18]	Activity [22]	viability at 10 µM [23]	Activity [25]	Activity [26]	Activity [27]	further results
CN(CCCCCC(=O)Nc1ccc(O)c2ncccc12)c1ccccc1	59.5%	6.2 µM	> 10 µM	35.3%	–	–	–	–	–	–	–	–	–	–	–	–	–	–	–	–	inhibition [2]: 22%; Ratio IC50 [6]: > 7; inhibition [7]: 26%
O=C(CCCCCNCc1cc(Cl)c2cccnc2c1O)Nc1ccccc1	100%	0.7 µM	0.66 µM	100%	2.3 µM	8.3 µM	11 µM	4.6 µM	75.8%	21%	> 50 µM	9.75%	0.14%	73.1%	2.3 µM	0.029%	72.3%	6.54%	7.81%	0.031%	inhibition [8]: Dose-dependent effect; inhibition [13]: Dose-dependent effect; inhibition [15]: Dose-dependent effect; inhibition [24]: Dose-dependent effect; inhibition [28]: Active; Activity [29]: 17.1%; Activity [30]: Dose-dependent effect; IC50 [31]: 1.8 µM; Activity [32]: Dose-dependent effect; Activity [33]: 16.4%
Cc1[nH]c2ccccc2c1CCNC(=O)CCCNCc1cc(Cl)c2cccnc2c1O	68.8%	0.81 µM	1.3 µM	100%	1.8 µM	22 µM	6.4 µM	7.8 µM	74.9%	32.5%	> 50 µM	6.17%	0.46%	64.4%	0.69 µM	0.027%	62.5%	4.97%	9.15%	0%	inhibition [13]: Dose-dependent effect; inhibition [15]: Dose-dependent effect; inhibition [24]: Dose-dependent effect; inhibition [28]: Active; Activity [29]: 29.4%; Activity [30]: Dose-dependent effect; IC50 [31]: 4 µM; Activity [32]: Dose-dependent effect; Activity [33]: 16%; inhibition [34]: Active

Further compounds by falling IC50 [3], results first:

inhibition [1]	IC50 [3]	IC50 [4]	inhibition [5]	IC50 [11]	IC50 [19]	IC50 [20]	IC50 [21]	Structure (SMILES)	viability at 1 µM [9]	Activity [10]	IC50 [12]	Activity [14]	Activity [16]	viability at 5 µM [17]	IC50 [18]	Activity [22]	viability at 10 µM [23]	Activity [25]	Activity [26]	Activity [27]	further results
–	8.8 µM	11 µM	–	3.6 µM	18 µM	51 µM	42 µM	O=S(=O)(Nc1ccc(O)c2ncccc12)c1ccc(F)cc1	79.5%	20.2%	> 50 µM	5.49%	0.11%	74.6%	4.6 µM	0.017%	73.1%	6.57%	6.11%	0.032%	inhibition [28]: Active; Activity [29]: 19.8%; IC50 [31]: 4.6 µM; Activity [33]: 14.4%; inhibition [34]: Active
57.5%	7.5 µM	> 10 µM	22.2%	–	–	–	–	CN(CCCCC(=O)Nc1ccc(O)c2ncccc12)c1ccccc1	–	–	–	–	–	–	–	–	–	–	–	–	inhibition [2]: 15%; Ratio IC50 [6]: > 7; inhibition [7]: 35%
